Measurements as given in ChEMBL document CHEMBL1144035, “Synthesis, cytostatic and anti-HCV activity of 6-(N-substituted aminomethyl)-, 6-(O-substituted hydroxymethyl)- and 6-(S-substituted sulfanylmethyl)purine nucleosides” (Bioorg Med Chem, 2008).
Activity calls are given as the source filed them. The calls are words filed in the database; no cut-off is given here.

Key:
L1210 = test: Cytostatic activity in mouse L1210 cells assessed as inhibition of cell growth after 72 hrs; assay type: functional, cell-based; settings: for IC50: L1210, 72 h
How it was run: (§1)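 Cultures from ATCC lines: mouse leukaemia L1210 (CCL 219), human promyelocytic leukaemia HL60 (CCL 240) and human T-lymphoblastoid CCRF-CEM (CCL 119). Growth inhibition was estimated from the cell count in a haematological analyzer (haemocytometer).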

CCRF-CEM [1] = test: Cytostatic activity in human CCRF-CEM cells assessed as inhibition of cell growth after 72 hrs; assay type: functional, cell-based; how it was run: as §1
HeLa = test: Cytostatic activity in human HeLa S3 cells assessed as inhibition of cell growth after 48 hrs by XTT assay; assay type: functional, cell-based
Hepatitis C virus = test: Antiviral activity against Hepatitis C virus 1b after 3 days; assay type: functional, organism-based, Hepacivirus hominis; settings: genotype 1b, 72 h
[2] = Cytotoxicity against human Huh7 cells after 3 days by MTT method; assay type: functional; settings: Huh-7, 72 h
How it was run: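 Cellular toxicity was read by MTT in Huh-7 cells carrying the con-1 HCV replicon, in duplicate (N = 2).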

MT4 = test: Cytotoxicity against human MT4 cells after 4 days; assay type: functional; settings: MT4, 96 h
How it was run: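 Cellular toxicity was measured in MT-4 cells, N = 2.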

HL-60 [3] = test: Cytostatic activity in human HL60 cells assessed as inhibition of cell growth after 72 hrs; assay type: functional, cell-based; settings: for IC50: HL-60, 72 h; how it was run: as §1
HL-60 [4] = test: Cytostatic activity in human HL60 cells assessed as inhibition of cell growth after 72 hrs by XTT assay; assay type: functional, cell-based; settings: HL-60, 72 h
CCRF-CEM [5] = test: Cytostatic activity in human CCRF-CEM cells assessed as inhibition of cell growth after 72 hrs by XTT assay; assay type: functional, cell-based
HL-60 [6] = test: Cell cycle arrest in human HL60 cells by accumulation at G1 phase after 72 hrs by flow cytometry; assay type: functional, cell-based
HL-60 [7] = test: Cell cycle arrest in human HL60 cells by depletion of cells at S phase after 72 hrs by flow cytometry; assay type: functional, cell-based

Row | Compound | Activity (L1210) | Activity (CCRF-CEM [1]) | Activity (HeLa) | EC50 (Hepatitis C virus) [µM] | CC50 [2] [µM] | CC50 (MT4) [µM] | Activity (HL-60 [3]) | IC50 (HL-60 [4]) [µM] | IC50 (L1210) [µM] | IC50 (CCRF-CEM [1]) [µM] | IC50 (HL-60 [3]) [µM] | IC50 (CCRF-CEM [5]) [µM] | Activity (HL-60 [6]) | Activity (HL-60 [7])
1 | OC[C@H]1O[C@@H](n2cnc3c(Cn4cccn4)ncnc32)[C@H](O)[C@@H]1O | inactive | inactive | inactive | 62 | > 250 | 48 | inactive |  |  |  |  |  |  | 
2 | CN(Cc1ccccc1)Cc1ncnc2c1ncn2[C@@H]1O[C@H](CO)[C@@H](O)[C@H]1O |  |  | inactive | 9 | 9 |  |  | 2.4 | 4.8 | 20.3 | 5.6 |  |  | 
3 | OC[C@H]1O[C@@H](n2cnc3c(COc4ccccc4)ncnc32)[C@H](O)[C@@H]1O | inactive |  | inactive | > 100 | > 100 |  | inactive |  |  |  |  |  |  | 
4 | O=c1ccccn1Cc1ncnc2c1ncn2[C@@H]1O[C@H](CO)[C@@H](O)[C@H]1O | inactive | inactive | inactive | 91 | > 100 |  | inactive |  |  |  |  |  |  | 
5 | O=C(O)CSCc1ncnc2c1ncn2[C@@H]1O[C@H](CO)[C@@H](O)[C@H]1O | inactive | inactive | inactive | > 100 | > 100 |  | inactive |  |  |  |  |  |  | 
6 | OC[C@H]1O[C@@H](n2cnc3c(CS)ncnc32)C[C@@H]1O | inactive | inactive | inactive | 20 | 41 |  | inactive |  |  |  |  |  |  | 
7 | CN(C)Cc1ncnc2c1ncn2[C@@H]1O[C@H](CO)[C@@H](O)[C@H]1O |  | inactive | inactive | 41 | > 100 |  |  |  | 5.1 |  | 4 |  |  | 
8 | OC[C@H]1O[C@@H](n2cnc3c(CSc4ccccn4)ncnc32)[C@H](O)[C@@H]1O | inactive | inactive | inactive | 44 | > 100 | > 100 | inactive |  |  |  |  |  |  | 
9 | CC(=O)NNCc1ncnc2c1ncn2[C@@H]1O[C@H](CO)[C@@H](O)[C@H]1O | inactive |  | inactive | 65 | > 250 |  |  | 11.4 |  | 18 | 6.6 | 10.3 |  | 
10 | OC[C@H]1O[C@@H](n2cnc3c(CS)ncnc32)[C@H](O)[C@@H]1O | inactive | inactive | inactive | 39 | 54 |  |  | 1.2 |  |  | 3.5 |  |  | 
11 | OCCN(CCO)Cc1ncnc2c1ncn2[C@@H]1O[C@H](CO)[C@@H](O)[C@H]1O |  |  | inactive | 15 | 10 |  |  | 4.37 | 14.3 | 6.7 | 14.7 | 3.72 | Active | Active
12 | OCCSCc1ncnc2c1ncn2[C@@H]1O[C@H](CO)[C@@H](O)[C@H]1O | inactive | inactive | inactive | 46 | > 100 | > 100 | inactive |  |  |  |  |  |  | 
13 | OC[C@H]1O[C@@H](n2cnc3c(Cn4ccc5ccccc54)ncnc32)[C@H](O)[C@@H]1O | inactive |  | inactive | 7.6 | > 250 | 45 |  | 9.1 |  | 3.4 | 5.7 | 1.96 |  | 
14 | OCc1ncnc2c1ncn2[C@@H]1O[C@H](CO)[C@@H](O)[C@H]1O |  |  | inactive |  |  |  |  |  |  | 0.15 | 0.01 |  |  | 
15 | OC[C@H]1O[C@@H](n2cnc3c(CSc4nc5ccccc5s4)ncnc32)[C@H](O)[C@@H]1O | inactive | inactive | inactive | > 100 | > 100 |  | inactive |  |  |  |  |  |  | 
16 | CC(=O)N(Cc1ncnc2c1ncn2[C@H]1C[C@H](O)[C@@H](CO)O1)C1CCCCC1 | inactive | inactive | inactive | 20 | > 100 | > 100 | inactive |  |  |  |  |  |  | 
17 | OC[C@H]1O[C@@H](n2cnc3c(CN4CCCCC4)ncnc32)[C@H](O)[C@@H]1O |  | inactive | inactive | 42 | 87 |  |  |  | 12.2 |  | 6.9 |  |  | 

Row | Compound | Activity (L1210) | Activity (CCRF-CEM [1]) | Activity (HeLa) | EC50 (Hepatitis C virus) [µM] | CC50 [2] [µM] | CC50 (MT4) [µM] | Activity (HL-60 [3]) | IC50 (HL-60 [4]) [µM] | IC50 (L1210) [µM] | IC50 (CCRF-CEM [1]) [µM] | IC50 (HL-60 [3]) [µM] | IC50 (CCRF-CEM [5]) [µM] | Activity (HL-60 [6]) | Activity (HL-60 [7])
18 | C[C@@]1(O)[C@H](O)[C@@H](CO)O[C@H]1n1cnc2c(N)ncnc21 |  |  | inactive | 0.23 | > 100 |  |  |  |  |  |  |  |  | 
19 | CC(=O)N(Cc1ccccc1)Cc1ncnc2c1ncn2[C@@H]1O[C@H](CO)[C@@H](O)[C@H]1O | inactive | inactive | inactive | > 100 | > 100 |  | inactive |  |  |  |  |  |  | 
20 | CSCc1ncnc2c1ncn2[C@@H]1O[C@H](CO)[C@@H](O)[C@H]1O |  |  | inactive | 10 | > 100 | 32 |  | 5 | > 30 | 15 | 13.4 | 3.2 |  | 
21 | CC(=O)N(C)Cc1ncnc2c1ncn2[C@@H]1O[C@H](CO)[C@@H](O)[C@H]1O | inactive | inactive | inactive | > 100 | > 100 |  | inactive |  |  |  |  |  |  | 
22 | O=C1CCCN1Cc1ncnc2c1ncn2[C@@H]1O[C@H](CO)[C@@H](O)[C@H]1O | inactive | inactive | inactive | 14 | 45 |  | inactive |  |  |  |  |  |  | 
23 | OC[C@H]1O[C@@H](n2cnc3c(COc4ccccn4)ncnc32)[C@H](O)[C@@H]1O | inactive |  | inactive | > 250 | > 250 |  |  | 14.3 |  | 16.6 | 12 | 10.8 |  | 
24 | CC(=O)N(Cc1ncnc2c1ncn2[C@@H]1O[C@H](CO)[C@@H](O)[C@H]1O)C1CCCCC1 | inactive | inactive | inactive | > 100 | > 100 |  | inactive |  |  |  |  |  |  | 
25 | OC[C@H]1O[C@@H](n2cnc3c(CSc4ccccc4)ncnc32)[C@H](O)[C@@H]1O | inactive | inactive | inactive | > 100 | > 100 |  | inactive |  |  |  |  |  |  | 
26 | O=c1ccn(Cc2ncnc3c2ncn3[C@@H]2O[C@H](CO)[C@@H](O)[C@H]2O)cc1 | inactive | inactive | inactive | > 100 | > 100 |  | inactive |  |  |  |  |  |  | 
27 | COCc1ncnc2c1ncn2[C@@H]1O[C@H](CO)[C@@H](O)[C@H]1O | inactive |  | inactive | 13 | > 100 |  |  | 1.68 |  | 6 | 13 | 1.14 | Active | Active
28 | CC(C)N(Cc1ncnc2c1ncn2[C@@H]1O[C@H](CO)[C@@H](O)[C@H]1O)C(C)C |  | inactive | inactive | 3 | 18 |  |  |  | 17 |  | 13 |  |  | 
29 | O=c1[nH]c(=O)n([C@H]2C[C@H](O)[C@@H](CO)O2)cc1F [FLOXURIDINE] |  |  | inactive |  |  |  |  |  | 0.012 |  |  |  |  | 
30 | OC[C@H]1O[C@@H](n2cnc3c(CN4CCOCC4)ncnc32)[C@H](O)[C@@H]1O | inactive | inactive | inactive | 186 | > 250 |  |  |  |  |  | 13 |  |  | 
31 | CC(=O)N(Cc1ncnc2c1ncn2[C@@H]1O[C@H](CO)[C@@H](O)[C@H]1O)C1CC1 | inactive | inactive | inactive | > 100 | > 100 |  | inactive |  |  |  |  |  |  | 
32 | O=C(O)CNCc1ncnc2c1ncn2[C@@H]1O[C@H](CO)[C@@H](O)[C@H]1O | inactive | inactive | inactive | 87 | > 100 |  | inactive |  |  |  |  |  |  | 
33 | OC[C@H]1O[C@@H](n2cnc3c(CN4CCSC4)ncnc32)[C@H](O)[C@@H]1O |  |  | inactive | 7 | 21 |  |  | 3.12 | 7.8 | 19.6 | 5.2 |  |  | 
